The source made the active and inactive calls. No cut-off for these calls is given here.
Tests used:
[1] = Cytotoxicity against human MCF-7TN-R cells assessed as cell viability after 24 to 48 hrs by MTT assay; type: functional, cell-based
[2] = target: T1, Ceramide glucosyltransferase (Homo sapiens) (UniProt Q16739); assay: Inhibition of GCS in human OVCAR8 cells assessed as decrease in ratio of glucosylceramide to ceramide level at IC50 after 4 hrs by TLC assay; type: cell-based; settings: OVCAR-8
T1 sequence (whole entry): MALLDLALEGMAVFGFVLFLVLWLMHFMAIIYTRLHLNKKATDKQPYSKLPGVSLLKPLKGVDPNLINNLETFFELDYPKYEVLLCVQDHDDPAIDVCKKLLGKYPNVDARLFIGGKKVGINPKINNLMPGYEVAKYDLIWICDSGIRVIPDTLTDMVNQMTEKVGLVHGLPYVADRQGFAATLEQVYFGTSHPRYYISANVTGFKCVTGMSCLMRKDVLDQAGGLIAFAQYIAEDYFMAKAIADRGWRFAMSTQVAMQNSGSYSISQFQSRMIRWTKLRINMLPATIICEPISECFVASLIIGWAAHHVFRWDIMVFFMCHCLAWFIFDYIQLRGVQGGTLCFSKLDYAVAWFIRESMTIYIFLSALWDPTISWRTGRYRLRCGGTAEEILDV

[3] = system: MDA-MB-231; assay: Cytotoxicity against human MDA-MB-231 cells assessed as cell viability after 24 hrs by MTT assay; type: functional, cell-based; settings: MDA-MB-231, 24 h
In short: (§1)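 Cells seeded at 7500–10,000 per well in phenol-free DMEM and allowed 24 h to adhere. Exposed to graded analog concentrations (1 to 100 μM) for 24 h, then MTT added for 3–4 h. Formazan dissolved in 20% SDS/50% DMF for 24 h, absorbance read at 550 nm. Expressed as % of DMSO vehicle, run in quadruplicate on three occasions, IC50 from dose–response fit.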

[4] = target: T1, Ceramide glucosyltransferase (Homo sapiens); assay: Inhibition of GCS in human NCI/ADR-RES cells assessed as decrease in ratio of glucosylceramide to ceramide level at IC50 after 4 hrs by TLC assay; type: cell-based
[5] = system: NCI/ADR-RES; assay: Cytotoxicity against human NCI/ADR-RES cells assessed as cell viability after 72 hrs by CellTiter-Glo luminescence assay; type: functional, cell-based
In short: (§2)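 Cells grown overnight at 4000 per well in RPMI-1640 with 10% FBS, then treated with analogs for 72 h. Viability measured as luminescent ATP after incubation with CellTiter-Glo reagent. Three independent experiments.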

[6] = system: MCF7; assay: Cytotoxicity against human MCF7 cells assessed as cell viability after 24 hrs by MTT assay; type: functional, cell-based; settings: MCF7, 24 h; in short: as §1
[7] = system: MDA-MB-231; assay: Cytotoxicity against human MDA-MB-231 cells assessed as colony formation after 10 to 12 days by crystal violet staining assay; type: functional, cell-based
In short: (§3)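 Colony formation: 1000 cells per well in 10% DMEM, 24 h adhesion, then graded analog dilutions until colonies formed (generally 10–12 days). Fixed in 3% glutaraldehyde 30 min, stained 40 min with 0.2% crystal violet/20% methanol. Colonies over 30 cells hand-counted, normalized to DMSO control, IC50 from dose–response fit.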

[8] = (§4) Induction of apoptosis in human MCF-7TN-R cells at 2 times IC50 determined from MTT assay after 24 hrs by ELISA relative to control; type: functional
In short: (§5)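 MCF-7TN-R cells at 7500–10,000 per well in phenol-free DMEM adhered 24 h, then treated 24 h at twice the MTT-derived IC50. DNA fragmentation read with cell death detection ELISA. Normalized to MTT viability on the same plate, duplicate on three occasions.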

[9] = Cytotoxicity against human MCF-7TN-R cells assessed as colony formation after 10 to 12 days by crystal violet staining assay; type: functional, cell-based; in short: as §3
[10] = system: OVCAR-8; assay: Cytotoxicity against human OVCAR8 cells assessed as cell viability after 72 hrs by CellTiter-Glo luminescence assay; type: functional, cell-based; settings: OVCAR-8, 72 h; in short: as §2
[11] = Cytotoxicity against human MCF-7TN-R cells assessed as cell viability after 24 hrs by MTT assay; type: functional, cell-based; in short: as §1
[12] = Induction of apoptosis in human MCF-7TN-R cells assessed as caspase-9 activation at 2 times IC50 determined from MTT assay after 24 hrs by caspase Glo 9 assay relative to vehicle-treated control; type: functional
In short: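 MCF-7TN-R cells at 7500–10,000 per well in phenol-free DMEM adhered 24 h, then exposed 24 h at twice the MTT-derived IC50. Caspase-9 activity read by Caspase-Glo 9 luminescence, relative to DMSO vehicle. Triplicate on three occasions.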

[13] = system: MCF7; assay: Cytotoxicity against human MCF7 cells assessed as colony formation after 10 to 12 days by crystal violet staining assay; type: functional, cell-based; in short: as §3
[14] = Cytotoxicity against human MCF7/DX cells assessed as cell viability after 72 hrs by CellTiter-Glo luminescence assay; type: functional, cell-based; in short: as §2
[15] = system: MCF7; assay: Cytotoxicity against human MCF7 cells assessed as cell viability after 72 hrs by CellTiter-Glo luminescence assay; type: functional, cell-based; settings: MCF7, 72 h; in short: as §2
[16] = organism: Homo sapiens; assay: as §4; type: functional; in short: as §5

Ratio [2]	Ratio [4]	SMILES	IC50 [1] [µM]	IC50 [3] [µM]	IC50 [5] [µM]	IC50 [6] [µM]	IC50 [7] [µM]	fold change (FC) [8]	IC50 [9] [µM]	IC50 [10] [µM]	IC50 [11] [µM]	fold change (FC) [12]	IC50 [13] [µM]	IC50 [14] [µM]	IC50 [15] [µM]	Activity [16]
–	–	CCCCCCCCCCC/C=C/C=C/[C@@H](O)[C@H](CO)NC(=O)CCCCCCC	11.3	–	–	–	–	–	–	–	–	–	–	–	–	–
0.6	1	CCCCCCCCCC/C=C/C=C/C(=O)[C@H](CO)NC(=O)Cc1ccccc1	–	161	4.92	22	1.4	4.3	1.81	7.82	4.26	3.59	3.4	3.92	3.92	–
0.9	0.8	CCCCCCCCCCCCCCNC(=O)[C@H](CO)/N=C/c1ccccc1	–	–	13.8	–	–	–	–	16.3	–	–	–	10.1	14.1	–
–	–	CCCCCCCCCC/C=C/C=C/[C@@H](O)[C@@H]1COC(C)(C)N1C(=O)OC(C)(C)C	–	75.2	–	26.4	3.17	–	5.19	–	9.91	–	5.69	–	–	–
–	–	CCCCCCCCCC/C=C/C=C/C(=O)[C@@H]1COC(C)(C)N1C(=O)OC(C)(C)C	–	17.2	–	3.91	1.45	3.09	1.85	–	4.05	1.86	5.07	–	–	–
–	–	CCCCCCCCCCCCC/C=C/[C@@H](O)[C@H](CO)NC(=O)Cc1ccccc1	–	51.2	–	37.3	1.59	–	5.62	–	4.74	–	4.18	–	–	–
–	–	CCCCCCCCCCCCCCNC(=O)[C@H](CO)NC(=O)Cc1ccccc1	–	–	–	234	17.6	–	10.1	–	29	–	10.2	–	–	–
–	–	CCCCCCCCCCCCC/C=C/[C@@H](O)[C@H](CO)NC(=O)CCCCCCC	–	–	–	–	–	–	–	–	–	1.18	–	–	–	Active

From ChEMBL document CHEMBL3112569, “3-Ketone-4,6-diene ceramide analogs exclusively induce apoptosis in chemo-resistant cancer cells” (Bioorg Med Chem, 2014)
